Screens: PubChem, Broad Institute
E-sel inducer: E-selectin induction on HUVECs | HUVEC E-selectin immunofluorescence imaging; normalized: neutral wells 0, TNF-alpha wells 100 | activation, % at 7.58 µM | hit rate 0.37% among 260,000 | AID 686992;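 active = mean E-selectin-positive cell signal at least 10% of the positive control, reached in at least 60% of replicates, without over 20% cell loss; inconclusive = no rule given, readout overlaps actives, possibly toxicity-flagged; inactive = the rest, including those meeting only one limit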
Target sequence (P16581 whole entry, looked up): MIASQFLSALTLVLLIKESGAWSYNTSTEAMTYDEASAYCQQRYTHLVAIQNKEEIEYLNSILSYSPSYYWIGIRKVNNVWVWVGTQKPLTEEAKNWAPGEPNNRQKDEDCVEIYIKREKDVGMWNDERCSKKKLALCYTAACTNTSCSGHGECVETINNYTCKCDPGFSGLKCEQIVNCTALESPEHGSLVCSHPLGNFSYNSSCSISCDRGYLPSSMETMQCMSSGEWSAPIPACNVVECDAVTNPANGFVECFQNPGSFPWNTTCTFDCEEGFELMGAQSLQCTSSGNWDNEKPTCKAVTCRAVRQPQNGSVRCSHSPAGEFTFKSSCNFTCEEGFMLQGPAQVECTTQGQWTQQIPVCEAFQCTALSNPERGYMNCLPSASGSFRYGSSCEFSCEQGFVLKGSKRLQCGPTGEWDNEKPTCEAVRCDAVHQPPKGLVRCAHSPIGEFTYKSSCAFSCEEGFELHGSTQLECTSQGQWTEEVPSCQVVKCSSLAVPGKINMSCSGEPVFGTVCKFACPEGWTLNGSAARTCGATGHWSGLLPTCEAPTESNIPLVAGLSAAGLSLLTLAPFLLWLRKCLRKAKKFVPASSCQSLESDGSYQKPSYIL
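Test system – human umbilical vein endothelial cells (HUVEC), E-selectin induction · Input – 3,000 HUVEC seeded per well · Buffer or medium – EGM-2, gelatin · Compound dosing – single-point compound dose · Detection – immunofluorescence imaging · Measure – percent E-selectin-positive cells · Controls – TNF-alpha high, DMSO low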
miR-122 sensor: inhibitors of miR-122 in Huh7 cells; hit rate 0.3% among 340,000; AID 602342; activation (reporter increase), % at 12.5 µM; Huh7 miR-122 Renilla luciferase sensor, 48 h; neutral wells = 0, positive control = 100;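 active = mean replicate activation score at least 90 and every replicate individually at or above 90; inconclusive = only one of the two criteria met; inactive = neither criterion met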;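 note: higher luciferase means less miR-122 activity so hits act as miR-122 inhibitors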
rRNA inh HTS: inhibits bacterial ribosomal RNA function over humanized ribosomes; E. coli WT GFP vs humanized-ribosome RFP mutants, fluorescence, 24 h; active compounds read low; DMSO median 0, no signal -100; GFP signal change (wild-type ribosome), % (concentration not given with the values); hit rate 1.6% among 350,000; AID 720706;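 active = significant combined selectivity score with lowered wild-type GFP, culture density cut under 30%, mutant RFP and density less affected; inactive = any of these conditions unmet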
Cneo AK release: causes C. neoformans cell lysis; adenylate kinase release luminescence, 4 h; normalised: neutral wells 0, clomiphene wells 100; lysis activity, % at 15 µM; hit rate 0.2% among 360,000; AID 651654;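 active = mean lysis activity across replicates of at least 80%, whatever share of replicates individually reach that level; inactive = mean lysis activity below 80%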
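Material – Cryptococcus neoformans yeast cells · Quantity – 5 × 10^6 yeast cells/mL · Buffer or medium – YPD medium · Compound – single dose · Timing – 4 h static compound exposure, 37 °C, read 1 h post-reagent · Signal – adenylate kinase release luminescence · Read-out basis – lysis from increased AK signal · Benchmarks – Clomiphene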
DENV2 CPE rescue: protects cells from dengue virus 2 cytopathic effect. CPE inhibition, % at 9.99 µM. DENV2-infected cells, cytopathic effect rescue, plate reader. hit rate 1.7% among 350,000; in the data active = CPE inhibition above about 20%, passing the limit was not always enough; inconclusive = no clear call, values can overlap the other calls; tested in BHK-21 cells;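 note: 0% = median of neutral control wells and 100% = median of positive control wells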
* hit, by the source's call; u = inconclusive; x = no result given; ! = not active in a repeat; [ ] = dose if it differs, or a comment. The list is not random: actives were taken first. Their share in the collection is about 3.1%.

SMILES | E-sel inducer | miR-122 sensor | rRNA inh HTS | Cneo AK release | DENV2 CPE rescue
COc1ccc2c3c([nH]c2c1)[C@@H](CO)N(C(=O)NC1CCCC1)CC31CN(S(C)(=O)=O)C1 | -0.2 | x | -2.9 | x | -5.7
CNC[C@H]1Oc2ccc(N(C)C)cc2CC(=O)N([C@@H](C)CO)C[C@H]1C | x | -8.6[16.7 µM] | 7.5 | -12.8 | -1.1
CCOC(=O)C1=CCN(S(=O)(=O)c2cccc(Cl)c2)C1c1cccc(Cl)c1 (centres undefined) | -0.1 | x | -11.7 | x | -1.9
O=C(N/N=C/c1ccccn1)c1cccc(S(=O)(=O)Nc2ccccc2Cl)c1 | 5.3 | x | -39.5* | x | -6.4
CC(=O)NC[C@H]1[C@@H](c2ccc(C3=CCCCC3)cc2)[C@@H](CO)N1C(=O)NC(C)C | 0.0 | -7.1[16.7 µM] | -2.0 | -0.3 | 54.9*
N=C1S/C(=C\c2ccco2)C(=O)N1c1nccs1 | -0.1 | 1.5 | -8.7 | -0.8 | u
Cc1cn([C@H]2C[C@H](O)[C@@H](CNCc3ccc4ncccc4c3)O2)c(=O)[nH]c1=O | 0.8 | -2.9 | 5.1 | -1.3 | 94.1*
COc1ccc(C)cc1S(=O)(=O)NC1CCCCC1C (centres undefined) | x | 132.5* | x | 0.7 | x
C[C@@H]1CN([C@H](C)CO)C(=O)Cc2cc(NC(=O)Cn3cnnn3)ccc2O[C@@H]1CN(C)Cc1ccc(C(=O)Nc2ccccc2N)cc1 | -0.9 | x | -2.0 | x | 112.3*
O=C(Nc1cc(F)ccc1F)N1CC(=O)N2[C@H](CO)[C@H](c3ccc(-c4cccnc4)cc3)[C@H]2C1 | 0.0 | x | -0.1 | x | -6.5
Cc1cccc(-c2n[nH]c(=S)n2/N=C/c2ccc(C)s2)c1 | -0.4 | x | x | -0.8 | x
C[C@@H]1CN([C@H](C)CO)C(=O)c2cc(NC(=O)Cn3cnnn3)ccc2O[C@@H]1CN(C)Cc1ccc(C(=O)Nc2ccccc2N)cc1 | -0.2 | -2.7[16.7 µM] | -0.7 | 4.1 | 16.9
CCC(=O)N1CC[C@H]2[C@H](CO)Nc3ccc(-c4ccccc4)cc3[C@H]21 | -0.5 | -1.3[16.7 µM] | 5.1 | -2.4 | 6.9
O=C(C1CCCC1)N1CC2(C1)[C@H](c1ccccc1)[C@@H](CO)N2Cc1ccccc1F | -0.1 | x | -2.9 | x | 12.6
C[C@@H]1CN([C@@H](C)CO)C(=O)c2cc(NS(=O)(=O)c3ccc(Cl)cc3)ccc2O[C@@H](C)CCCCO[C@@H]1CN(C)C(=O)CCCN(C)C | 0.2 | 6.0[16.7 µM] | 5.1 | 2.2 | 20.4*
O=C(Nc1ccc(Nc2ccccc2)cc1)c1ccc(Cl)cc1[N+](=O)[O-] | x | 11.9 | -27.4* | 4.9 | 7.8
C=CCn1c(SCn2nnc3ccccc3c2=O)nnc1-c1ccc(Br)cc1 | x | -6.1 | x | 3.9 | x
Cc1nn(-c2ccccc2)nc1C(=O)Nc1nnc(C(F)(F)F)s1 | 6.2 | -1.7 | -31.9* | 8.2 | -2.5
Cc1ccc(-n2nc3c(=O)n(CC(=O)NCc4cccs4)nc(C)c3c2C)cc1 | -0.2 | -3.2 | 8.7 | -4.9 | 54.2*
CCCC(=O)Nc1ccc2c(c1)OC[C@H](C)N(Cc1ccccc1)C[C@@H](C)[C@H](OC)CN(C)C2=O | 0.1 | 3.3[16.7 µM] | -6.5 | 2.0 | -6.9
O=C1N[C@H](c2ccccc2)COCc2cn(nn2)CC[C@@H](Cc2ccc(C(F)(F)F)cc2)C(=O)N[C@H](c2ccccc2)COCc2cn(nn2)CC[C@H]1Cc1ccc(C(F)(F)F)cc1 | x | x | -0.1 | x | x
O=C(COc1ccc(/C=C\[N+](=O)[O-])cc1)N1CCOCC1 | -0.1 | x | 18.3 | x | -3.9
CCNC(=O)N(C)C[C@H]1N[C@@](CC)(C(=O)OC)[C@H]2C(=O)N(Cc3ccccc3)C(=O)[C@@H]12 | x | -4.3 | 3.1 | 0.7 | 28.6*
c1ccc2c(c1)ncn2CCn1cnc2ccccc21 | x | -18.4 | x | -0.2 | x
Cc1cc(NC(=O)c2ccccc2Cl)c(C(C)C)cc1O | x | 10.2 | x | 1.2 | x
SMILES | E-sel inducer | miR-122 sensor | rRNA inh HTS | Cneo AK release | DENV2 CPE rescue
CNC[C@@H]1OCCCC[C@@H](C)Oc2ccc(NS(=O)(=O)c3ccc(OC)cc3)cc2C(=O)N([C@H](C)CO)C[C@@H]1C | 0.5 | -2.7[16.7 µM] | 1.9 | 0.6 | -3.0
Cc1c(C)n(CCCN(C)C)c2ncnc(Nc3ccccc3)c12 | -0.2 | 1.4 | 12.3 | -1.8 | -1.1
O=C(Nc1cccc(Cl)c1)N[C@@H]1CC[C@@H](CCNC(=O)C2CCCC2)O[C@H]1CO | 0.0 | -4.0[16.7 µM] | -6.3 | -11.3 | -8.5
O=C(c1cc2c(c(-c3cccc(Br)c3)n1)[C@H](CCO)NC2)N1CCCCC1 | 15.9 | x | 1.2 | x | 34.5*
O=C(OCc1cccc(F)c1)c1ccc2c(=O)n3c(nc2c1)CCC3 | x | 0.1 | -24.1* | x | -6.8
COCC(=O)Nc1ccc2c(c1)OC[C@@H](C)N(C(=O)c1ccncc1)C[C@@H](C)[C@H](OC)CN(C)C2=O | 0.0 | -6.3[16.7 µM] | 3.0 | -0.9 | 32.4*
Cc1noc(C)c1NC(=O)N(C)C[C@@H]1Oc2ccc(NC(=O)NC3CCCCC3)cc2CC(=O)N([C@H](C)CO)C[C@H]1C | 0.5 | -9.5[16.7 µM] | 3.2 | -4.8 | 31.9*
CCOC(=O)C1CCCN(C(=O)c2cc(S(=O)(=O)N(C)C)ccc2N2CCCC2)C1 (centres undefined) | 428.1* | 11.1 | -0.8 | -1.0 | -0.9
COc1cc(OC)cc(C(=O)NNC(=O)CCC(=O)c2cc(C)sc2C)c1 | 5.1 | x | -4.0 | -1.6 | 72.5*
C[C@@H]1CCCCO[C@H](CN(C)Cc2ccccc2)[C@H](C)CN([C@@H](C)CO)C(=O)c2cc(NS(=O)(=O)c3cccs3)ccc2O1 | x | 22.1[16.7 µM] | 0.8 | 86.2* | x
C[C@H](CO)N1C[C@H](C)[C@@H](CN(C)C(=O)c2ccc3c(c2)OCO3)Oc2cc(-c3cncnc3)ccc2S1(=O)=O | -0.2 | -0.6[16.7 µM] | 3.8 | -0.4 | -12.4
O=C(Nc1cccc(C(F)(F)F)c1)c1csc([C@H]2C[C@H](O)[C@@H](CO)O2)n1 | -0.5 | 3.6 | -9.8 | -0.3 | -1.1
COc1ccc(C(=O)N(c2ccccc2)c2nccc3ccccc23)cc1OC | 0.2 | -2.7 | -18.5* | 0.7 | u
CN1CCN(c2ccc(-c3cccc(NC(=O)COc4ccc(Cl)cc4)c3)nn2)CC1 | -2.0 | 6.8 | -29.9* | -6.6 | -5.4
O=C(C[C@@H]1CC[C@H]2[C@@H](COC[C@H](O)CN2C(=O)c2ccccc2F)O1)NCc1ccccc1 | 0.0 | 4.2[16.7 µM] | -2.2 | -0.9 | 85.7*
Cc1cc(N2C(=O)C(O)=C(C(=O)c3cccs3)C2c2ccc(F)cc2)no1 (centres undefined) | x | x | -25.9* | x | -6.5
C[C@@H]1CCCCO[C@@H](CN(C)Cc2ccccc2)[C@H](C)CN([C@H](C)CO)C(=O)c2cc(NC(=O)Nc3ccc(F)cc3)ccc2O1 | 0.1 | -0.2[16.7 µM] | -0.8 | 7.4 | 41.0*
